Measured values published in ChEMBL document CHEMBL3797175, “Discovery of 6-(difluoro(6-(4-fluorophenyl)-[1,2,4]triazolo[4,3-b][1,2,4]triazin-3-yl)methyl)quinoline as a highly potent and selective c-Met inhibitor” (Eur J Med Chem, 2016).
Activity calls are given as the source filed them. The calls are words filed in the database; no cut-off is given here.

Key:
NCI-H460 = assay: Antiproliferative activity against human NCI-H460 cells after 72 hrs by SRB or MTT assay; assay type: functional, cell-based; conditions: NCI-H460, 72 h
How it was run: (§1)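 Cells seeded, exposed next day to a range of concentrations for 72 h. Growth read by sulforhodamine B or MTT. IC50 from four-parameter concentration-response fit. Each concentration tested at least in triplicate, with at least 2 experiments.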

[1] = Selectivity ratio of IC50 for human NCI-H596 cells to IC50 for mouse BAF3 cells expressing TPR-MET; assay type: ADME, cell-based
How it was run: (§2)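 Both IC50s in each ratio come from one proliferation assay. Cells were seeded and exposed the next day to a range of concentrations for 72 h, then read by SRB or MTT. IC50s were fitted by four-parameter concentration–response, with each concentration at least in triplicate and at least 2 experiments. BaF3/TPR-Met is murine pre-B BaF3 transfected with TPR-MET and puromycin-selected.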

[2] = Selectivity ratio of IC50 for human U87MG cells to IC50 for human MKN45 cells; assay type: ADME, cell-based; conditions: u-87mg atcc
[3] = biological target: T1, Hepatocyte growth factor receptor (Homo sapiens, UniProt P08581); assay: Inhibition of c-Met phosphorylation at Tyrosine 1235 in human EBC1 cells at 10 nM after 1 hr by Western blot analysis; assay type: cell-based
T1 sequence (P08581 whole entry): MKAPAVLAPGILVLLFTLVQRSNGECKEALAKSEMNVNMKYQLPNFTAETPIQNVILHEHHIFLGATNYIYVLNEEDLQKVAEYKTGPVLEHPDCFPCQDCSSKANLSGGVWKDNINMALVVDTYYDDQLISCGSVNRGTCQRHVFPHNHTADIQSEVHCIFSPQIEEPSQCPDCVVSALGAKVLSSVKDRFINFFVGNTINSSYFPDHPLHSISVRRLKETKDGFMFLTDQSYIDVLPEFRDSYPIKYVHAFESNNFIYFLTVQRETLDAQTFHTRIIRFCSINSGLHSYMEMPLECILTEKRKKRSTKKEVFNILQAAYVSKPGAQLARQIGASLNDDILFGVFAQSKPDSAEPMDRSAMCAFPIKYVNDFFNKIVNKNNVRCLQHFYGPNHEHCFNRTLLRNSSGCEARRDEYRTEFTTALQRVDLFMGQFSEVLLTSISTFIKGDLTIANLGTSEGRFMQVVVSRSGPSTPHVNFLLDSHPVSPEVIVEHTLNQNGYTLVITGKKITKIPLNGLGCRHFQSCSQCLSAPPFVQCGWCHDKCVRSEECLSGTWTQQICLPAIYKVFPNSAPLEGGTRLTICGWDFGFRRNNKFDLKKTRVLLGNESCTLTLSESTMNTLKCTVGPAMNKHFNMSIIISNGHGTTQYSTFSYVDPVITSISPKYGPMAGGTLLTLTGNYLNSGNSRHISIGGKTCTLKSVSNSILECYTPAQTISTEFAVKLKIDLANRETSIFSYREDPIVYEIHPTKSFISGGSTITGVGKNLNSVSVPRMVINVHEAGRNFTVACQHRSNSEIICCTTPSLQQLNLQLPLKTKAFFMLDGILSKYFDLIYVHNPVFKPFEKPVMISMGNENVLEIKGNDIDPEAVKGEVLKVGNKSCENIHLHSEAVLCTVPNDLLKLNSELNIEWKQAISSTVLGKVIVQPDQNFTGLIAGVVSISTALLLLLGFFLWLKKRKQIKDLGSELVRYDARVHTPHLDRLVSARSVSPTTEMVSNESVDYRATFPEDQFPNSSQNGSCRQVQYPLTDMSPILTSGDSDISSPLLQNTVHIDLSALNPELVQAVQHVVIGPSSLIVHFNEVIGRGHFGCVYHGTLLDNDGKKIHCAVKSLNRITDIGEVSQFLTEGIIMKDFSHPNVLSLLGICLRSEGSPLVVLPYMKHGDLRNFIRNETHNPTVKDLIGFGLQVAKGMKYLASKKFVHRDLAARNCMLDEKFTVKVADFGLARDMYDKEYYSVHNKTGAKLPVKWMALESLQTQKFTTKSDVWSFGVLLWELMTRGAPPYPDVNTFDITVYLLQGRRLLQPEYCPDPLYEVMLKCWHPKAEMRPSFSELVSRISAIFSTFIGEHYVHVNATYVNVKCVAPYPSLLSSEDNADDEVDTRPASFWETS
How it was run: (§3)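 EBC-1 or MKN45 cells treated with compound 1 h at 37 °C without HGF, then lysed in 1× SDS sample buffer. Lysates run on 10% SDS-PAGE and transferred to nitrocellulose. Probed with antibodies to c-Met, phospho-c-Met, phospho-ERK1/2, phospho-AKT, AKT and GAPDH, then HRP secondary. ECL detection.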

[4] = Selectivity ratio of IC50 for human PANC1 cells to IC50 for human MKN45 cells; assay type: ADME, cell-based; conditions: panc-1
How it was run: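 Each cell line was seeded in 96-well plates, then exposed the next day to a range of compound concentrations for 72 h. Growth was read by SRB or MTT assay, and IC50 was fitted by a four-parameter concentration-response curve. Each concentration was run at least in triplicate, in at least 2 experiments. BaF3/TPR-Met are murine pre-B BaF3 cells transfected with TPR-MET cDNA and selected in puromycin.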

[5] = biological target: T2, TPR/MET fusion protein (Mus musculus) (UniProt P16056+F6ZDS4); assay: Inhibition of TPR-MET phosphorylation in mouse BAF3 cells at 10 nM after 1 hr by Western blot analysis; assay type: cell-based
T2 sequence (F6ZDS4 whole entry partner, the tested form may be a part): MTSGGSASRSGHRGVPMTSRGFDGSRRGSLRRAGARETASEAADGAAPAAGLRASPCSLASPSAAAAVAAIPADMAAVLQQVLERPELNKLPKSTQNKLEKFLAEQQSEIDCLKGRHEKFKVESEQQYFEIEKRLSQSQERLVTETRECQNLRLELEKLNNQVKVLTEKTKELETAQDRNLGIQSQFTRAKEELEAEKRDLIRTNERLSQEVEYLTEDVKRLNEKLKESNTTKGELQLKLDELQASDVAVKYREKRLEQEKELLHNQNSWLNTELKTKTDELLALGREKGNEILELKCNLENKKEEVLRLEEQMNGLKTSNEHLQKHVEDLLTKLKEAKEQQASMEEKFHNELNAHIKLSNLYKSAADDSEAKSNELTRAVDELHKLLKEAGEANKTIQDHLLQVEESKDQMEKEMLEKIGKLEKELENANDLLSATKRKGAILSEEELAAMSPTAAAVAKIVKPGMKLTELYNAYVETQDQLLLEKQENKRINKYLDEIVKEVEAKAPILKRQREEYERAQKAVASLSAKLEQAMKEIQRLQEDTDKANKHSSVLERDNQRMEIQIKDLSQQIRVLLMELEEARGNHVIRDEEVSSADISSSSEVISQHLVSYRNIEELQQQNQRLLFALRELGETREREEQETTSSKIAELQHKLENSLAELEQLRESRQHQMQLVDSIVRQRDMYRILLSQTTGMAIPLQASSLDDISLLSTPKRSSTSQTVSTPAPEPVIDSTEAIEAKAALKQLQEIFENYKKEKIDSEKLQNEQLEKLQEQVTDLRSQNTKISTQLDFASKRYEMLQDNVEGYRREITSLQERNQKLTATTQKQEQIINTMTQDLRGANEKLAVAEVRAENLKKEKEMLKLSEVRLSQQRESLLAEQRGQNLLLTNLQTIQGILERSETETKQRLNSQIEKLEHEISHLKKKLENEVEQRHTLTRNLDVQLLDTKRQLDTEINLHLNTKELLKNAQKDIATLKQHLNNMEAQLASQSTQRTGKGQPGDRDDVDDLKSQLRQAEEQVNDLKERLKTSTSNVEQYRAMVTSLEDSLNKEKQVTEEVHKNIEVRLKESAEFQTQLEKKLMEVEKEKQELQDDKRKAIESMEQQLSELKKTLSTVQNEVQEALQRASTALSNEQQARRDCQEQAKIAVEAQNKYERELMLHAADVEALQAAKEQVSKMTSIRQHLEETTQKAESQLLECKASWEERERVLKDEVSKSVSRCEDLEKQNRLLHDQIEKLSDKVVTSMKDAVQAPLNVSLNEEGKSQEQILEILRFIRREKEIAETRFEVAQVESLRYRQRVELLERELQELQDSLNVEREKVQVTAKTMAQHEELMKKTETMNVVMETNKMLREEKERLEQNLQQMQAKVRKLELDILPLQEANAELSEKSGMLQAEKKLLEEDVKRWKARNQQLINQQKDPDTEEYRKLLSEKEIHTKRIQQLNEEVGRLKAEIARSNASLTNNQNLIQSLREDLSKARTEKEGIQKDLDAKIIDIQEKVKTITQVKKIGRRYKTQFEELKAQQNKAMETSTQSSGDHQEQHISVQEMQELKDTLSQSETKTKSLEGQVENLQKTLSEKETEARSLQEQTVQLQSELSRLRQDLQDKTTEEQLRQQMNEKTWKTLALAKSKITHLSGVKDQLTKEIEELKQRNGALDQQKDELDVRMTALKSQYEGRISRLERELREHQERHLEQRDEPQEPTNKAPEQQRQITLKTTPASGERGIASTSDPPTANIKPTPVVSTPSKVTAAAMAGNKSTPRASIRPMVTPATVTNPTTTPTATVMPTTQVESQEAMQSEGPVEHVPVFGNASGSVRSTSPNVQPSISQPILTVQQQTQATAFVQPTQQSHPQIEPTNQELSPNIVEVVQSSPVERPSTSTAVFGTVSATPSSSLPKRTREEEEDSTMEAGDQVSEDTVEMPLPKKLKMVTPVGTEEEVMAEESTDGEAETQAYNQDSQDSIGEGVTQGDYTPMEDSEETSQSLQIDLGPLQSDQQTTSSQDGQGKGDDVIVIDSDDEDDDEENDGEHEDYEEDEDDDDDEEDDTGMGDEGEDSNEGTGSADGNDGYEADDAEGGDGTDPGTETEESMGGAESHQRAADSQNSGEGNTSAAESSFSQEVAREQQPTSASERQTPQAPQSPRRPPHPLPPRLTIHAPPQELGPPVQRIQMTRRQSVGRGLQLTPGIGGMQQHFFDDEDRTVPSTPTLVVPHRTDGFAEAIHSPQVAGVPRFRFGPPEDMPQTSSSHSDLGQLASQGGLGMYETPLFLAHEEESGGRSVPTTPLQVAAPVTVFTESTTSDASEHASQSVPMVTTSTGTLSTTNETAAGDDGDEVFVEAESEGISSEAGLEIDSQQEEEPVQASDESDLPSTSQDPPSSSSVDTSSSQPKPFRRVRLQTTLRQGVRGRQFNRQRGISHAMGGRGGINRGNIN
T2 sequence (P16056 25-1379 limits assumed): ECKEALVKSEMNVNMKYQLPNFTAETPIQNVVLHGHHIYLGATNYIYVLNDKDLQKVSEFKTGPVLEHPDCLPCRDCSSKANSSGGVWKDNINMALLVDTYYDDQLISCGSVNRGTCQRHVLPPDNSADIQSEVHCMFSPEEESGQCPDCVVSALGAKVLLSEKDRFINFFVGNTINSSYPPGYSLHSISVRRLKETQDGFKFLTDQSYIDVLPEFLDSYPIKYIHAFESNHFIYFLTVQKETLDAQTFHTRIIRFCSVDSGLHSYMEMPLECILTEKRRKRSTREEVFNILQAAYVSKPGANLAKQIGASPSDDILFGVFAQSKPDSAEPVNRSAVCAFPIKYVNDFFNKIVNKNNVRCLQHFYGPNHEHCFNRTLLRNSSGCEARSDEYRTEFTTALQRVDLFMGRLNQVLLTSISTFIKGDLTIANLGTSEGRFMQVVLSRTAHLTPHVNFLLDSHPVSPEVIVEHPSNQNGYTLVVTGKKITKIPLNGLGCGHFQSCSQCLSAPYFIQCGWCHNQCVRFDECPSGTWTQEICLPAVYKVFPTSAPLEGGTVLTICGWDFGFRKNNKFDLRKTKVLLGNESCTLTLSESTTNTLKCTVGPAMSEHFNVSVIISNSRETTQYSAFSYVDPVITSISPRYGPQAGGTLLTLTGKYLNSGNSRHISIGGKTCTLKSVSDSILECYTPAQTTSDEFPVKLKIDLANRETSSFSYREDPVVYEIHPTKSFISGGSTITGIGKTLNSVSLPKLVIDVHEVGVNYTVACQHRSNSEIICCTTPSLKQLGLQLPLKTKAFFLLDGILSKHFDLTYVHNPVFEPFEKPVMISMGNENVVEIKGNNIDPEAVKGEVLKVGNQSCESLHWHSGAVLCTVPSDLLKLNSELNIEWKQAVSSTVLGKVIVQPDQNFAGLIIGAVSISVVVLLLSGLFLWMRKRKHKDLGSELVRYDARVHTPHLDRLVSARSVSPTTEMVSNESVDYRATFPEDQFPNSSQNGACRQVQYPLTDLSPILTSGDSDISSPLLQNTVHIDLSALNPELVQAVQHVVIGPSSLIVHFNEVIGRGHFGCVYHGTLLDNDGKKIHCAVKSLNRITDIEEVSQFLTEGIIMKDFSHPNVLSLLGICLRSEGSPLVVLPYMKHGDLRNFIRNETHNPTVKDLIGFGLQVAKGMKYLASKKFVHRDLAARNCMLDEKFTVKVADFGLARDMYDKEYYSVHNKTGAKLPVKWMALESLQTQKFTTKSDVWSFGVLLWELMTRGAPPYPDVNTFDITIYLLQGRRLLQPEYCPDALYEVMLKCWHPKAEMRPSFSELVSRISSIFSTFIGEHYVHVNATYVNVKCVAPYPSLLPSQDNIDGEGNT
How it was run: (§4)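 BaF3 stably expressing TPR-MET (puromycin-selected), grown with IL-3-conditioned medium. Treated 1 h at 37 °C, lysed in SDS sample buffer. 10% SDS-PAGE and immunoblot for phospho-c-Met, phospho-ERK1/2, phospho-AKT and totals; ECL detection.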

[6] = Selectivity ratio of IC50 for human SPCA4 cells to IC50 for human EBC1 cells; assay type: ADME, cell-based; conditions: spc-a4
786-0 = assay: Antiproliferative activity against human 786-0 cells after 72 hrs by SRB or MTT assay; assay type: functional, cell-based; conditions: 786-0, 72 h; how it was run: as §1
[7] = biological target: T1, Hepatocyte growth factor receptor; assay: Inhibition of c-Met phosphorylation at Tyrosine 1234 in human EBC1 cells at 10 nM after 1 hr by Western blot analysis; assay type: cell-based; how it was run: as §3
[8] = biological target: Platelet-derived growth factor receptor beta (Homo sapiens) (UniProt P09619); assay: Inhibition of recombinant PDGFRbeta (unknown origin) using poly (Glu, Tyr) 4:1 as substrate at 1000 nM incubated for 60 mins by ELISA relative to control
How it was run: (§5)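 Recombinant tyrosine kinases assayed on wells precoated with poly(Glu,Tyr)4:1 (20 µg/mL). ATP 10 µmol/L in HEPES pH 7.4 buffer with MgCl2, MnCl2, Na3VO4 and DTT; compound in 1% DMSO, 1% DMSO as control. Reaction 60 min at 37 °C. Phosphotyrosine detected with PY99 and HRP anti-mouse, o-phenylenediamine, A490. Inhibition % relative to control; two experiments.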

[9] = biological target: Vascular endothelial growth factor receptor 1 (Homo sapiens) (UniProt P17948); assay: Inhibition of recombinant FLT1 (unknown origin) using poly (Glu, Tyr) 4:1 as substrate at 1000 nM incubated for 60 mins by ELISA relative to control; how it was run: as §5
[10] = Antiproliferative activity against human SPCA4 cells after 72 hrs by SRB or MTT assay; assay type: functional, cell-based; conditions: SPC-A4, 72 h; how it was run: as §1
[11] = Volume of distribution at steady state in Sprague-Dawley rat at 2 mg/kg, iv administered as single dose; assay type: ADME, organism-based; conditions: in vivo, read-out: Vdss
How it was run: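 Male Sprague-Dawley rats (n=3), single dose. IV 2 mg/kg in 1% DMA/9% Cremophor/90% saline; PO 10 mg/kg in 0.5% CMC-Na. For one compound, IV 10 mg/kg in DMSO/Tween 80/PEG40 and PO 10 mg/kg in 10% DMSO/5% Tween 80/85% saline.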

[12] = Half life in Sprague-Dawley rat at 2 mg/kg, iv administered as single dose; assay type: ADME, organism-based; conditions: in vivo
How it was run: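 Male Sprague Dawley rats (n=3), single dose. iv 2 mg/kg in 1% DMA/9% Cremophor/90% saline. po 10 mg/kg in 0.5% CMC-Na. Where iv was 10 mg/kg: 10% DMSO/10% Tween 80/80% (40% PEG40); po in that case in 10% DMSO/5% Tween 80/85% saline.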

[13] = Selectivity ratio of IC50 for human NCI-H596 cells to IC50 for human EBC1 cells; assay type: ADME, cell-based; how it was run: as §2
[14] = Selectivity ratio of IC50 for human SNU1 cells to IC50 for mouse BAF3 cells expressing TPR-MET; assay type: ADME, cell-based
[15] = biological target: Mast/stem cell growth factor receptor Kit (Homo sapiens) (UniProt P10721); assay: Inhibition of recombinant c-Kit (unknown origin) using poly (Glu, Tyr) 4:1 as substrate at 1000 nM incubated for 60 mins by ELISA relative to control; how it was run: as §5
[16] = biological target: Tyrosine-protein kinase Mer (Homo sapiens) (UniProt Q12866); conditions: 1000 nM
[17] = Antiproliferative activity against human Bel7404 cells after 72 hrs by SRB or MTT assay; assay type: functional, cell-based; conditions: BEL-7404, 72 h; how it was run: as §1
[18] = Antiproliferative activity against human SNU16 cells after 72 hrs by SRB or MTT assay; assay type: functional, cell-based; conditions: SNU-16, 72 h; how it was run: as §1
[19] = Selectivity ratio of IC50 for human SPCA4 cells to IC50 for mouse BAF3 cells expressing TPR-MET; assay type: ADME, cell-based; conditions: SPCA4 cells versus BAF3 cells expressing TPR-MET
[20] = biological target: T2, TPR/MET fusion protein (Mus musculus); assay: Inhibition of TPR-MET in mouse BAF3 cells assessed as reduction in ERK phosphorylation at Threonine 202 at 10 nM after 1 hr by Western blot analysis; assay type: cell-based; how it was run: as §4
[21] = Selectivity ratio of IC50 for human NCI-H3122 cells to IC50 for mouse BAF3 cells expressing TPR-MET; assay type: ADME, cell-based; how it was run: as §2
[22] = Selectivity ratio of IC50 for human BGC823 cells to IC50 for human MKN45 cells; assay type: ADME, cell-based; conditions: bgc-823; how it was run: as §2
[23] = Selectivity ratio of IC50 for human NCI-H1299 cells to IC50 for mouse BAF3 cells expressing TPR-MET; assay type: ADME, cell-based; how it was run: as §2
[24] = Selectivity ratio of IC50 for human BGC823 cells to IC50 for mouse BAF3 cells expressing TPR-MET; assay type: ADME, cell-based; how it was run: as §2

In the case of Fc1ccc(-c2cnc3nnc(C(F)(F)c4ccc5ncccc5c4)n3n2)cc1, the IC50 (NCI-H460) is reported as > 10 µM, the “Ratio IC50” value [1] is reported as 10000 and the “Ratio IC50” value [2] is reported as 10000. The inhibition [3] was “Active”, the “Ratio IC50” value [4] was 10000 and the inhibition [5] was “Active”. For the same compound, the Ratio IC50 [6] was > 10000, the IC50 (786-0) was > 10 µM and the inhibition [7] was “Active”. For the same compound, the inhibition [8] was 19.6%, the inhibition [9] was 11.5% and the IC50 [10] was > 10 µM. The Vd [11] was 4.89 L/kg, the half-life [12] was 1.23 h and the “Ratio IC50” value [13] was 10000. The “Ratio IC50” value [14] was 10000, the inhibition [15] was 32.1% and the inhibition [16] was 13.5%. For the same compound, the IC50 [17] was > 10 µM, the IC50 [18] was > 10 µM and the selectivity ratio [19] was > 10000. For the same compound, the inhibition [20] was “Active”, the “Ratio IC50” value [21] was 10000 and the Ratio IC50 [22] was > 10000. For the same compound, the “Ratio IC50” value [23] was 10000 and the Ratio IC50 [24] was > 10000.
